A selection: hits, their analogues and other compounds. The true share with any hit is near 3.5%.
b-catenin transl – alters nuclear translocation of beta-catenin in HeLa cells | immunofluorescence imaging | nuclear translocation activity, % at 5 µM | 190,000 tested, 0.3% active;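 active = nuclear translocation activity above 50% at 5 µM, with a well cell count of 50 or more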;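 also: per-cell ratio of nuclear to cytoplasmic median beta-catenin stain intensity; plate controls were DMSO negative control for no effect and GSK-3 inhibitor IX positive control for full effect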
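Test system: human HeLa cell line; Doses: 5 µM primary, 0.02–20 µM confirmation; Incubation: 24 h compound exposure, 37°C; Detection: beta-catenin immunofluorescence imaging with DAPI; Read-out: beta-catenin nuclear/cytoplasmic ratio, % activation.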
HMGR II inh – E. faecalis class II HMG-CoA reductase inhibition. inhibition, % at 10 µM. 190,000 tested, 0.41% active. AID 1066. purified E. faecalis HMGR, NADPH absorbance 340 nm kinetic;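 active = inhibition above a set limit, the median over all tested compounds plus 3 SD, cut at about 9.5% in these data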;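 also: enzyme runs in reverse so mevalonate oxidation gives rising NADPH absorbance; 0% = complete reaction with DMSO and 100% = background rate lacking mevalonate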
BB579 growth dn – yeast BB579 growth reduction in restrictive medium | S. cerevisiae BB579 growth, OD615, 48 h | inhibition, % at 10 µM | 140,000 tested, 0.51% active | AID 804;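 active = inhibition above a set limit, 3 SD over the mean compound inhibition, cut at about 44% in these data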
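test system = yeast BB579 (DeaD) | buffer or medium = restrictive CSMM-D medium | doses = single compound dose of 10 µM, 0.25% DMSO final | times = 4 h preincubation and 48 h exposure at 30 °C | technique = culture absorbance at 615 nm | benchmarks = amphotericin B 10 µg/mL, positive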
Yeast life ext – yeast lifespan extension; S. cerevisiae growth with nicotinamide, OD615; deaD strain in restrictive glucose medium; inhibition of the nicotinamide effect, % at 10 µM; 130,000 tested, 0.68% active; AID 775;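 active = inhibition above a set limit, placed 3 SD over the median of all compounds, cut at about 26% in these data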;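 also: 0% = nicotinamide-treated wells and 100% = cells grown without nicotinamide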
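Measured by: optical density (absorbance) at 615 nm; System: modified budding yeast, DeaD strain; Medium: restrictive CSMM-D dextrose medium; Timing: 4 h preincubation then 48 h treatment at 30 °C.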
RAM network inh – inhibitors of the yeast RAM network. S. cerevisiae dse1pr::URA3 reporter, 5-FOA growth OD615, 2 d; analog-sensitive cbk1-as2 kinase mutant strain. inhibition, % at 50 µM. 190,000 tested, 1.8% active. AID 868;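 active = inhibition above a set limit, 3 SD over mean compound inhibition, cut at about 8.4% in these data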;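 also: 0% = DMSO-only wells with no growth and 100% = 10 µM 1-NA-PP1 full growth; inhibition rescues growth on 5-FOA so higher OD means more RAM inhibition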
MT stabilizer – microtubule stabilization, imaging screen | HeLa tubulin immunostaining HCS, 24 h; share of cells brighter than vehicle mean+2SD | 200,000 tested, 0.83% active | % tubulin-high responders, % at 10 µM;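 active = plate Z-score above 3 for both tubulin-high and condensed-nucleus cell shares, with cell loss under 80%, at 10 µM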;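 also: anti alpha tubulin signal scored within the nucleus-defined area of each cell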
Starred values were filed as active, the others as inactive; . = not tested or not shown.

SMILES	b-catenin transl	HMGR II inh	BB579 growth dn	Yeast life ext	RAM network inh	MT stabilizer
Cc1nnc(SCc2ccccc2Cl)n1CC1CCCO1 (stereo not drawn)	.	16*	10	-15	-1	2
C/C(=N\NC(N)=S)c1ccc2c(c1)OCCO2	1	.	.	.	.	.
CCCCOc1ccc(/C=C/C2=CC(C)(C)NC(=S)N2)cc1OCC	1	0	.	.	5	7
CCOc1ccc2nc(SCc3ccc(OC)cc3)sc2c1	0	2	-47	-6	1	4
COCc1cc(C)nc(SCC(=O)Oc2ccccc2)c1C#N	-3	7	.	.	9.1*	2
COC(=O)/C=C1/S/C(=N/NC(=O)c2ccc(Cl)cc2Cl)NC1=O	0	.	.	.	.	.
O=c1cc(-c2ccccc2[N+](=O)[O-])oc2ccccc12	10	-5	.	.	1	12*
Cc1ccc(NC(=O)c2cc(N3CCOCC3)nc3ccccc23)cc1	-5	-4	-30	-31	0	24*
O=C(/C=C/c1ccccc1)Nc1ccc(Cl)cn1	3	2	.	.	2	25*
CCC(C)n1c(SCC(=O)Nc2cc(C)on2)nc2ccccc2c1=O (stereo not drawn)	-1	-2	-8	-25	-1	39*
O=C(NCc1n[nH]c(=S)n1-c1ccccc1)c1cccs1	-1	12*	.	.	0	2
Cc1cc(C(=O)CSc2nn3c(=O)c(C(C)(C)C)nnc3s2)c(C)n1C	0	0	.	.	2	2
COc1ccc(CNC(=O)c2csc(Cc3ccc(Cl)cc3)n2)cc1	.	-3	-71	-2	1	1
N#CC(C#N)=CC1=C2OC(c3ccccc3)=CC(c3ccccc3)=C2CCC1	.	-1	-61	0	10*	3
CCN1CCCC1CNC(=O)C(=O)NCCc1ccc(OC)c(OC)c1 (stereo not drawn)	2	-3	.	.	0	4
COc1cc2c(cc1OC)CN(C(=S)NC(=O)c1ccccc1)CC2	1	-9	.	.	1	3
COc1ccc(-c2[nH]ncc2Oc2ccccc2OC)c(O)c1	.	-4	-9	5	0	5
Cc1cccc(NC(=O)CC2C(=O)NC3CCCCC3N2C(=O)c2ccccc2Cl)c1 (stereo not drawn)	-1	.	.	.	.	.
CC1CN(CC(=O)Nc2ccccc2Sc2ccccc2)CC(C)O1 (stereo not drawn)	0	-9	4	27*	0	3
COc1ccc(NC(=O)c2ccc3nc[nH]c3c2)c(OC)c1	0	-1	.	.	1	5
COc1ccccc1CC(=O)Nc1ccc2nc(C)sc2c1	0	-1	2	-6	0	7
CC(=O)NC1C(=O)N=C(SCC(=O)NC2CCCCC2)NC1=O (stereo not drawn)	-6	-8	48*	-3	2	3
Cc1cccc2cc(C#N)c(NCCCNS(=O)(=O)c3ccc(Cl)cc3)nc12	1	.	.	.	.	.
O=C(CSc1nnc(Cc2cccs2)n1Cc1ccco1)Nc1cccc(Cl)c1	0	0	-32	-16	3	2
S=C(Nc1ccc(Oc2ccccc2)cc1)N1CCN(c2ccccn2)CC1	0	-6	.	.	0	4
SMILES	b-catenin transl	HMGR II inh	BB579 growth dn	Yeast life ext	RAM network inh	MT stabilizer
O=[N+]([O-])c1cccc(-c2csc(N/N=C/c3cccc(O)c3)n2)c1	-1	-2	.	.	2	3
CCCCNC(=S)N(C)/N=C/c1sc(N2CCCCC2)nc1-c1cccs1	.	0	-20	-5	9.9*	1
COc1cccc(C(=O)NC2CC3CCCC(C2)N3S(=O)(=O)c2ccccc2)c1 (stereo not drawn)	-1	.	.	.	.	.
O=C(Oc1coc(CSc2ncccn2)cc1=O)c1ccccc1[N+](=O)[O-]	.	0	.	.	2	3
Cc1ccc(NC(=S)N/N=C/c2c(Cl)cccc2Cl)c(C)c1	99*	-5	-14	-5	1	13*
N#Cc1nc(-c2ccc(OCc3ccccc3)cc2)oc1NCc1cccnc1	1	-2	-48	-23	7	7
O=C(O)CCCNC(=O)Cc1ccccc1	0	.	.	.	.	.
CN1CCN(C(=O)C2=C[C@@H](C3CC3)C[C@@H](OCc3ccc(CO)cc3)O2)CC1	-1	9.8*	.	.	-2	3
O=P(CO)(Cc1ccccc1)Cc1ccccc1	-2	1	-23	55*	0	3
N=c1c2c(ncn1Cc1ccco1)Oc1c(ccc3ccccc13)C2c1ccccc1 (stereo not drawn)	7	-3	-67	-3	-1	12*
O=C(Cn1cnc2cc([N+](=O)[O-])ccc2c1=O)NCc1ccccc1	-2	0	.	.	3	5
CC12C(=O)N(c3cccc4cccnc34)C(=O)C1C1C=CC2C1 (stereo not drawn)	.	2	46*	-8	1	2
CCOc1ccc2nc(SCC(=O)Nc3nonc3C)[nH]c2c1	4	-3	.	.	9.1*	2
O=C(Nc1cccc(C(F)(F)F)c1)NC1CCCCC1	.	4	-66	-4	2	2
CCNc1nc(NC(C)C)nc(NC(C)(C)C)n1	-1	13*	.	.	1	3
C/C(N)=C(/C#N)C(=O)CSc1nc2ccccc2c(=O)n1-c1ccc(C)cc1	-1	-1	-41	-2	2	3
Cc1ccc2nc(-c3ccc4c(c3)OCCO4)cn2c1	56*	.	.	.	.	.
C=CCOc1ccc(Br)cc1CNC(C)(C)C	0	22*	.	.	-1	2
O=S(=O)(Cc1noc(-c2ccccc2Cl)n1)c1ccccn1	1	.	.	.	.	.
CCCn1nc(C(=O)OCC(=O)Nc2cccc(OC)c2)c2ccccc2c1=O	-5	3	.	.	3	4
CCOC(=O)C1(CC)NC(c2ccc(OC)cc2OC)C2C(=O)N(C)C(=O)C21 (stereo not drawn)	1	-9	.	.	1	2
C[C@H]1[C@H](C)CC[C@]2(C(=O)O)CC[C@]3(C)C(=CC[C@@H]4[C@@]5(C)C[C@@H](O)[C@H](O)C(C)(C)[C@@H]5CC[C@]43C)[C@H]12	.	18*	-32	1	2	3
COc1cccc(N2CCN(Cc3nc4scc(-c5ccccc5)c4c(=O)[nH]3)CC2)c1	8	-1	-60	1	-1	15*
O=S(=O)(Nc1nc2cc3c(cc2nc1Cl)OCCO3)c1ccccc1	-2	-2	.	.	0	2

From PubChem BioAssay
